Converted amounts (≈) assume the structure as drawn. Each block holds one compound with its values, some of them ahead of it. The source made the active and inactive calls. The rule behind the calls is not given here.
What was measured:
[1] = target: DNA gyrase subunit B (Staphylococcus aureus) (UniProt P0A0K8); assay: Inhibition of Staphylococcus aureus DNA gyrase B assessed as residual activity at 1 uM preincubated for 10 mins followed by ATP addition measured after 30 mins by purine nucleoside phosphorylase enzyme coupled spectrophotometric method relative to control
[2] = tested on: Staphylococcus aureus; assay: Growth inhibition of Staphylococcus aureus ATCC 25923 at 50 uM after 24 hrs by broth microdilution method relative to control; assay type: functional; conditions: ATCC 25923, 24 h, read-out: GI
[3] = target: DNA gyrase subunit B (Escherichia coli, UniProt P0AES6); assay: Inhibition of Escherichia coli DNA gyrase by supercoiling assay
[4] = tested on: Escherichia coli; assay: Growth inhibition of tolC deficient Escherichia coli JW5503 at 50 uM after 24 hrs by broth microdilution method relative to control; assay type: functional; conditions: JW5503, 24 h, read-out: GI
[5] = tested on: Staphylococcus aureus; assay: (§1) Inhibition of Staphylococcus aureus topoisomerase-4 assessed as residual activity at 1 uM preincubated for 10 mins followed by ATP addition measured after 30 mins by purine nucleoside phosphorylase enzyme coupled spectrophotometric method relative to control
[6] = tested on: Pseudomonas aeruginosa; assay: Growth inhibition of Pseudomonas aeruginosa ATCC 27853 at 50 uM after 24 hrs by broth microdilution method relative to control; assay type: functional; conditions: ATCC 27853, 24 h, read-out: GI
[7] = tested on: Escherichia coli; assay: as §1, with “Escherichia coli C-terminal His6-tagged” for “Staphylococcus aureus”, “topoisomerase-4 expressed in Escherichia coli BL21(DE3)” for “topoisomerase-4”
[8] = tested on: Enterococcus faecalis; assay: Growth inhibition of Enterococcus faecalis ATCC 29212 at 50 uM after 24 hrs by broth microdilution method relative to control; assay type: functional; conditions: ATCC 29212, 24 h, read-out: GI
[9] = tested on: Escherichia coli; assay: Growth inhibition of lpxC deficient Escherichia coli JD17464 at 50 uM after 24 hrs by broth microdilution method relative to control; assay type: functional; conditions: JD17464, 24 h, read-out: GI
[10] = tested on: Escherichia coli; assay: Growth inhibition of Escherichia coli ATCC 25922 at 50 uM after 24 hrs by broth microdilution method relative to control; assay type: functional; conditions: ATCC 25922, 24 h, read-out: GI
[11] = tested on: HUVEC; assay: Cytotoxicity against HUVEC assessed as reduction in cell proliferation after 72 hrs by MTS assay; assay type: cell-based; conditions: Homo sapiens
Summary of the method: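 MTS assay in HUVEC grown in Eagle's MEM with 2 mM L-glutamine, penicillin/streptomycin and 10% FBS, at 37 °C under 5% CO2. Cells seeded at 2000 per well, attached for 24 h, then exposed to six compound concentrations (0.5% DMSO final) for 72 h. Reagent added for 3 h before reading A490. IC50 derived against DMSO-treated cells; triplicate wells, two repeats.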

[12] = tested on: Escherichia coli; assay: Antibacterial activity against Escherichia coli ATCC 25922 after 18 hrs in presence of efflux pump inhibitor PAbetaN by broth microdilution method; assay type: functional; conditions: ATCC 25922, 18 h
Summary of the method: (§2)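 Efflux pump inhibitor PAβN was added to EUCAST/ISO 20776-1 broth microdilution using 12-step serial dilutions in cation-adjusted Mueller-Hinton II broth. About 5 × 10^4 bacteria were inoculated per well and incubated at 37 °C, shaken at 300 rpm, for 18 h, then read at OD600. MIC is the lowest concentration with background-normalized OD600 below 0.05, from 3 replicates.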

[13] = tested on: Escherichia coli; assay: Antibacterial activity against Escherichia coli BW25113 up to 20 uM after 18 hrs in presence of efflux pump inhibitor PAbetaN by broth microdilution method; assay type: functional, organism-based
[14] = tested on: Escherichia coli; assay: Antibacterial activity against tolC deficient Escherichia coli BW25113 up to 50 uM after 18 hrs by broth microdilution method; assay type: functional, organism-based
Summary of the method: (§3)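 Broth microdilution per EUCAST/ISO 20776-1:2006: 12-step serial dilutions of compound in cation-adjusted Mueller-Hinton II broth, about 5 × 10^4 bacteria per well, 37 °C with shaking at 300 rpm, OD600 read after 18 h. MIC is the lowest concentration with background-normalized OD600 below 0.05, i.e. no visible growth; 3 replicates. Top concentration 50 μM.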

[15] = tested on: Escherichia coli; assay: Antibacterial activity against Escherichia coli ATCC 25922 up to 50 uM after 18 hrs by broth microdilution method; assay type: functional, organism-based; summary of the method: as §3
[16] = tested on: Escherichia coli; assay: Antibacterial activity against mrcB deficient Escherichia coli BW25113 up to 20 uM after 18 hrs in presence of efflux pump inhibitor PAbetaN by broth microdilution method; assay type: functional, organism-based
Summary of the method: (§4)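 Same EUCAST broth microdilution in cation-adjusted Mueller-Hinton II broth, 12-step compound dilutions, about 5 × 10^4 bacteria per well, 37 °C, 300 rpm, OD600 at 18 h. Parental and mutant strains were co-treated with the efflux pump inhibitor PAβN. MIC taken as normalized OD600 below 0.05; 3 replicates.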

[17] = tested on: Enterococcus faecalis; assay: Antibacterial activity against Enterococcus faecalis ATCC 29212 after 18 hrs by broth microdilution method; assay type: functional; conditions: ATCC 29212, 18 h
[18] = tested on: Escherichia coli; assay: Antibacterial activity against Escherichia coli MG1655 after 18 hrs in presence of efflux pump inhibitor PAbetaN by broth microdilution method; assay type: functional; conditions: K-12 substr. MG1655, 18 h; summary of the method: as §2
[19] = tested on: Escherichia coli; assay: Antibacterial activity against dapF deficient Escherichia coli BW25113 up to 20 uM after 18 hrs in presence of efflux pump inhibitor PAbetaN by broth microdilution method; assay type: functional, organism-based; summary of the method: as §4
[20] = tested on: Escherichia coli; assay: Antibacterial activity against dapF deficient Escherichia coli BW25113 up to 50 uM after 18 hrs by broth microdilution method; assay type: functional, organism-based; summary of the method: as §3
[21] = tested on: Escherichia coli; assay: Antibacterial activity against Escherichia coli MG1655 up to 50 uM after 18 hrs by broth microdilution method; assay type: functional, organism-based; conditions: K-12 substr. MG1655; summary of the method: as §3
[22] = Inhibition of Staphylococcus aureus topoisomerase-4 assessed as residual activity preincubated for 10 mins followed by ATP addition measured after 30 mins by purine nucleoside phosphorylase enzyme coupled spectrophotometric method
[23] = Cytotoxicity against human HepG2 cells assessed as cell proliferation at 50 uM after 72 hrs by MTS assay relative to control; assay type: cell-based; conditions: read-out: Activity
Summary of the method: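 MTS assay in HepG2 grown in Eagle's MEM with 2 mM L-glutamine, penicillin/streptomycin and 10% FBS, at 37 °C under 5% CO2. Cells seeded at 2000 per well and attached for 24 h. Compound added at 50 μM (0.5% DMSO final) for 72 h, then reagent for 3 h and A490 read. […] Triplicate wells, two repeats, Welch's t-test.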

[24] = tested on: Staphylococcus aureus; assay: Antibacterial activity against methicillin-resistant Staphylococcus aureus ATCC 43300 after 18 hrs by broth microdilution method; assay type: functional; conditions: ATCC 43300, 18 h
[25] = tested on: Escherichia coli; assay: Antibacterial activity against surA deficient Escherichia coli BW25113 up to 50 uM after 18 hrs by broth microdilution method; assay type: functional, organism-based; summary of the method: as §3
[26] = tested on: Staphylococcus aureus; assay: Antibacterial activity against Staphylococcus aureus ATCC 29213 after 18 hrs by broth microdilution method; assay type: functional; conditions: ATCC 29213, 18 h
Summary of the method: as §2, with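 “EUCAST/ISO” for “Efflux pump inhibitor PAβN was added to EUCAST/ISO”, “18 h. Growth was” for “18 h, then”, “read as” for “read at”, “concentration giving” for “concentration with”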

[27] = tested on: Escherichia coli; assay: Antibacterial activity against acrB deficient Escherichia coli BW25113 up to 50 uM after 18 hrs by broth microdilution method; assay type: functional, organism-based; summary of the method: as §3
[28] = tested on: Escherichia coli; assay: Antibacterial activity against surA deficient Escherichia coli BW25113 after 18 hrs in presence of efflux pump inhibitor PAbetaN by broth microdilution method; assay type: functional; conditions: BW25113, 18 h; summary of the method: as §2
[29] = tested on: Escherichia coli; assay: Antibacterial activity against Escherichia coli MG1655 harboring NOG R136C mutant up to 50 uM after 18 hrs in presence of efflux pump inhibitor PAbetaN by broth microdilution method; assay type: functional, organism-based; conditions: K-12 substr. MG1655
[30] = tested on: Escherichia coli; assay: Antibacterial activity against Escherichia coli BW25113 up to 50 uM after 18 hrs by broth microdilution method; assay type: functional, organism-based; summary of the method: as §3
[31] = tested on: Escherichia coli; assay: Antibacterial activity against mrcB deficient Escherichia coli BW25113 up to 50 uM after 18 hrs by broth microdilution method; assay type: functional, organism-based
Summary of the method: as §2, with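 “EUCAST/ISO” for “Efflux pump inhibitor PAβN was added to EUCAST/ISO”, “18 h. Growth was” for “18 h, then”, “read as” for “read at”, “concentration giving” for “concentration with”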

[32] = Inhibition of Escherichia coli C-terminal His6-tagged topoisomerase-4 expressed in Escherichia coli BL21(DE3) preincubated for 10 mins followed by ATP addition measured after 30 mins by purine nucleoside phosphorylase enzyme coupled spectrophotometric method
[33] = tested on: Staphylococcus aureus; assay: Antibacterial activity against Staphylococcus aureus ATCC 25923 after 18 hrs by broth microdilution method; assay type: functional; conditions: ATCC 25923, 18 h
[34] = tested on: Escherichia coli; assay: Antibacterial activity against tolC deficient Escherichia coli JW5503 after 18 hrs by broth microdilution method; assay type: functional; conditions: JW5503, 18 h
[35] = target: DNA gyrase subunit B (Staphylococcus aureus, UniProt P0A0K8); assay: Inhibition of Staphylococcus aureus DNA gyrase B preincubated for 10 mins followed by ATP addition measured after 30 mins by purine nucleoside phosphorylase enzyme coupled spectrophotometric method
[36] = tested on: Enterococcus faecalis; assay: Antibacterial activity against Enterococcus faecalis; assay type: functional, organism-based
[37] = tested on: Escherichia coli; assay: microbe, parasite or virus in culture; conditions: ATCC 25922, 18 h
[38] = Inhibition of Escherichia coli topoisomerase-4
[39] = tested on: Staphylococcus aureus; assay: Antibacterial activity against Staphylococcus aureus; assay type: functional

SMILES: NCCOc1cc(C(=O)N[C@@H](Cc2ccccc2)C(=O)O)ccc1NC(=O)c1cc(Br)c(Br)[nH]1
- Activity [1]: 89%
- inhibition of growth at 50 µM [2]: 20%
- IC50 [3]: 0.37 µM
- inhibition of growth at 50 µM [4]: -6%
- Activity [5]: 98%
- inhibition of growth at 50 µM [6]: 21%
- Activity [7]: 96%
- inhibition of growth at 50 µM [8]: 34%
- inhibition of growth at 50 µM [9]: 9%
- inhibition of growth at 50 µM [10]: 5%

SMILES: Cc1[nH]c(C(=O)Nc2ccc(C(=O)N[C@@H](C)c3n[nH]c(=O)o3)cc2OC(C)C)c(Cl)c1Cl
- IC50 [11]: 40.7 µM
- inhibition of growth at 50 µM [2]: 100%
- MIC90 [12]: 4.6 µM
- Activity [13]: inactive
- Activity [14]: inactive
- Activity [15]: inactive
- Activity [16]: inactive
- MIC90 [17]: 1.56 µM (≈ 0.752 µg/mL)
- inhibition of growth at 50 µM [4]: 51%
- MIC90 [18]: 10.2 µM
- Activity [19]: inactive
- Activity [20]: inactive
- Activity [21]: inactive
- inhibition of growth at 50 µM [6]: -1%
- IC50 [22]: 12 µM
- viability at 72 h, 50 µM [23]: 85%
- MIC90 [24]: 3.13 µM (≈ 1.51 µg/mL)
- inhibition of growth at 50 µM [8]: 97%
- Activity [25]: inactive
- inhibition of growth at 50 µM [9]: 0%
- MIC90 [26]: 4.17 µM (≈ 2.01 µg/mL)
- Activity [27]: inactive
- MIC90 [28]: 13.8 µM
- Activity [29]: inactive
- Activity [30]: inactive
- inhibition of growth at 50 µM [10]: 5%
- Activity [31]: inactive
- IC50 [32]: 11 µM

SMILES: COC(=O)[C@H](C)NC(=O)c1ccc(NC(=O)c2[nH]c(C)c(Cl)c2Cl)c(OCCN)c1
- MIC90 [33]: 50 µM (≈ 22.9 µg/mL)
- inhibition of growth at 50 µM [2]: 82%
- MIC90 [34]: 25 µM (≈ 11.4 µg/mL)
- IC50 [3]: 0.034 µM
- MIC90 [17]: 25 µM (≈ 11.4 µg/mL)
- inhibition of growth at 50 µM [4]: 100%
- IC50 [35]: 0.39 µM
- inhibition of growth at 50 µM [6]: 35%
- IC50 [22]: 3.7 µM
- Activity [7]: 89%
- inhibition of growth at 50 µM [8]: 100%
- inhibition of growth at 50 µM [9]: 47%
- inhibition of growth at 50 µM [10]: 67%

SMILES: COc1cc([C@@H]2c3cc4c(cc3[C@@H](O[C@@H]3O[C@@H]5CO[C@@H](C)O[C@H]5[C@H](O)[C@H]3O)[C@H]3COC(=O)[C@H]23)OCO4)cc(OC)c1O [ETOPOSIDE]
- IC50 [11]: 5.21 µM

- MIC [36]: 50 µM (≈ 21.4 µg/mL)
- IC50 [32]: 11 µM
SMILES: Cc1[nH]c(C(=O)Nc2ccc(C(=O)NCC(=O)O)cc2OC(C)C)c(Cl)c1Cl

- MIC90 [37]: 0.05 µM (≈ 0.0166 µg/mL)
SMILES: O=C(O)c1cn(C2CC2)c2cc(N3CCNCC3)c(F)cc2c1=O [CIPROFLOXACIN]

- Ki [38]: < 0.0001 µM
- MIC [39]: 0.06 µg/mL (≈ 0.138 µM)
SMILES: CNc1cc(F)cc2c1[nH]c1nc(Oc3cnc(C)nc3)nc(N3C[C@H]4CCN[C@H]4C3)c12

— ChEMBL document CHEMBL4152269, “New N-phenylpyrrolamide DNA gyrase B inhibitors: Optimization of efficacy and antibacterial activity” (Eur J Med Chem, 2018)
